Assay results of several laboratories.
Protocols differ between the studies behind these lines.
PNLIP: Pancreatic triacylglycerol lipase (PNLIP, Sus scrofa, UniProt P00591)
CHRM2: Muscarinic acetylcholine receptor M2 (CHRM2, Homo sapiens, UniProt P08172)
TMPRSS13: TMPRSS13 (Homo sapiens, UniProt Q9BYE2)

C=CCc1ccc(O)c(-c2cc(CC=C)ccc2O)c1
IC50 (PNLIP; enzyme activity; inhibitor; fluorescence): 3.24 µM

C[C@H](CCCOS(=O)(=O)O)[C@H]1CC[C@H]2[C@@H]3CC[C@H]4C[C@@H](O)CC[C@]4(C)[C@H]3CC[C@]12C
IC50 (CHRM2; cAMP; antagonist): 9.05 µM

CS(=O)(=O)N[C@@H](CCC(N)=O)C(=O)N[C@@H](Cc1ccccc1)C(=O)N[C@@H](CCCNC(=N)N)C(=O)c1nccs1
Ki (TMPRSS13; cell-free assay): 0.355 µM

[2H]c1c([2H])c([C@]2([2H])CCCN2C(=O)C(C)(C)Oc2ccc3cn[nH]c3c2)c([2H])c([2H])c1C([2H])([2H])[2H]
IC50 (Receptor-interacting serine/threonine-protein kinase 1 (RIPK1, Homo sapiens, UniProt Q13546); enzyme activity; inhibitor): 0.0018 µM

OB1OCc2cc(F)ccc21
IC50 (Carbapenem-hydrolyzing beta-lactamase KPC (KPC-2, Klebsiella pneumoniae, UniProt Q9F663); enzyme activity; inhibitor): 1.1 µM

O=C1Nc2ccc3ncsc3c2/C1=C/c1cnc[nH]1
IC50 (Serine/threonine-protein kinase Nek7 (NEK7, Homo sapiens, UniProt Q8TDX7); enzyme activity; inhibitor): 11.9 µM

COc1c2c(cc3c1-c1c(cc4c(c1OC)OCO4)C[C@H](C)[C@H](C)C3)OCO2
IC50 (PNLIP; enzyme activity; inhibitor; fluorescence): 8.65 µM

COc1cc2c(cc1OC)CN(CCc1ccc(NC(=O)c3cccc4c(=O)c5cccc(OC)c5[nH]c34)cc1)CC2
Ki (CHRM2; cell-free assay): 0.466 µM

C[C@H](NC(=O)[C@H](CCC(N)=O)NC(=O)CCCCNC(=N)N)C(=O)N[C@@H](CCCNC(=N)N)C(=O)c1nc2ccccc2s1
Ki (TMPRSS13; cell-free assay): 0.033 µM
